Experimental data pooled from the literature.
Target: Phosphatidylinositol 4-kinase beta (PI4KB, Homo sapiens, UniProt Q9UBF8)

`CS(=O)(=O)Nc1cccc(-c2csc(NC(=O)CSc3nc4nccnc4c(=O)n3CCc3ccccc3)n2)c1` has an inhibition of 17% (enzyme activity; inhibitor; 10 µM).
For `CC1CCCN1c1nccc(-c2cnn3ncccc23)n1` (stereo not shown), the remaining binding was 100% (binding; 1 µM).
`Cc1ccc(C(=O)Nc2ccc(CN3CCN(C)CC3)c(C(F)(F)F)c2)cc1C#Cc1cnc2cccnn12` gave a remaining activity of 89% (enzyme activity; inhibitor; 23.5 nM).
`O=C(Nc1cnc(Oc2ccc(F)cc2)nc1)N1CCc2ncccc2[C@@H]1c1ccc(F)cc1` gave a remaining binding of 89% (cell-free assay; competition with immobilised ligand; 1 µM).
With `CCCCNc1ncc2c(-c3ccc(F)cc3)nn(C[C@H]3CC[C@H](N)CC3)c2n1` the inhibition was 29.3% (target engagement in cells; inhibitor; chemoproteomics; 20 mM).
`CN(C)CC#Cc1ccc(OCCCc2sc(N3CCc4cccc(C(=O)Nc5nc6ccccc6s5)c4C3)nc2C(=O)O)c(F)c1` gave a remaining binding of 100% (cell-free assay; competition with immobilised ligand; 1 µM).
For `Nc1ncnc2occ(-c3ccc(NC(=O)Nc4cc(C(F)(F)F)ccc4F)cc3)c12`, the remaining activity was 5.9% (enzyme activity; inhibitor; 20 µM).
`c1ccc(CNc2nc(N3CCOc4ccccc43)nc3c2CCCC3)cc1` gave an inhibition of -16.5% (target engagement in cells; inhibitor; chemoproteomics; 20 mM).
`O=C(Nc1nccs1)C(c1cc(F)ccc1O)N1Cc2ccccc2C1=O` (stereo not shown) gave an inhibition of 9% (enzyme activity; inhibitor; 1 µM).
`O=C(CSc1nc2nccnc2c(=O)n1CCc1ccccc1)Nc1ccccc1` gave an inhibition of under 20% (enzyme activity; inhibitor; 10 µM).
